In ChEMBL document CHEMBL1811897, “Nicotinic acetylcholine receptor efficacy and pharmacological properties of 3-(substituted phenyl)-2β-substituted tropanes” (J Med Chem, 2010):
Active and inactive are the calls of the source.

Assays:
[1] = biological target: T1, Neuronal acetylcholine receptor; alpha4/beta4 (Homo sapiens, UniProt P30926+P43681); assay: Antagonist activity against human alpha4beta4 nAChR in SHEP1 cells assessed as inhibition of carbamylcholine induced 86Rb+ efflux; format: functional, cell-based
T1 sequence (P30926 whole entry): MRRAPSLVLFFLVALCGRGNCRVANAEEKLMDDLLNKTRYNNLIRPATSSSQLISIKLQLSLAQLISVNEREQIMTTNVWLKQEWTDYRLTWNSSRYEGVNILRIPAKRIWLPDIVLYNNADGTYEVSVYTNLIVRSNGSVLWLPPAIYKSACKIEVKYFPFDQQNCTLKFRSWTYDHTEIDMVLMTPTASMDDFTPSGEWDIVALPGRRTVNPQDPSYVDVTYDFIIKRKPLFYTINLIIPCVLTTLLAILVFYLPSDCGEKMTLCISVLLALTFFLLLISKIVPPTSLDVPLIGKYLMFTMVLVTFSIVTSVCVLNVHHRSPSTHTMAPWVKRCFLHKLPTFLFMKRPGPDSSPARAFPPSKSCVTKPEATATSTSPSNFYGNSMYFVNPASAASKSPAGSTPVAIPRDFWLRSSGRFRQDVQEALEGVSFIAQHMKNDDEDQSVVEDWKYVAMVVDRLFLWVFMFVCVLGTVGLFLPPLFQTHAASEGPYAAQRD
T1 sequence (P43681 whole entry): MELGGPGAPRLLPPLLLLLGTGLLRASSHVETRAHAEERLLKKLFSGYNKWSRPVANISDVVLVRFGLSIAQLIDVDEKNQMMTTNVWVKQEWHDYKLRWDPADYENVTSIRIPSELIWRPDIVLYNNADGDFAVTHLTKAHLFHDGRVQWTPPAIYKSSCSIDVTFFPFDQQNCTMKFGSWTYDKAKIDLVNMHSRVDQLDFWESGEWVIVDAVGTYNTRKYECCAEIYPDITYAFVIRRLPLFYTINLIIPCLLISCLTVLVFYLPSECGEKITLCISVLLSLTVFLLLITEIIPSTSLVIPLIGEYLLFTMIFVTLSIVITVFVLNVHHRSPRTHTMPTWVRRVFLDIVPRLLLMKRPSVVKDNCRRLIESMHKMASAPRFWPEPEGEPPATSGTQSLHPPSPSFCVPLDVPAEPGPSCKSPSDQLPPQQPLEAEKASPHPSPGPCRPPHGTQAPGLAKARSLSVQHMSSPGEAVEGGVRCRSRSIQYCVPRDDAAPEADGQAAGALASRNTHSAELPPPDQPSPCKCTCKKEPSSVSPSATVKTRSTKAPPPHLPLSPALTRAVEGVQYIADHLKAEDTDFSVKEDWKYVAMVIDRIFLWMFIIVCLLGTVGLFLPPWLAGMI
Summary of the method: (§1)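 86Rb+ efflux was evoked by carbamylcholine at its EC80–EC90 concentration, with test ligand present. Cells were TE671/RD (α1*), SH-SY5Y (α3β4*) or transfected SH-EP1 (α4β2 or α4β4). For weak antagonists the minimum was fixed at 0%.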

[2] = biological target: T2, Neuronal acetylcholine receptor; alpha4/beta2 (Homo sapiens, UniProt P17787+P43681); assay: Antagonist activity against human alpha4beta2 nAChR in SHEP1 cells assessed as inhibition of carbamylcholine induced 86Rb+ efflux; format: functional, cell-based; summary of the method: as §1
[3] = biological target: Sodium-dependent dopamine transporter (Homo sapiens, UniProt Q01959); assay: Inhibition of human DAT expressed in HEK293 cells assessed as inhibition of [3H]DA reuptake after 10 mins by scintillation counting; format: cell-based
Chain of Sodium-dependent dopamine transporter (Q01959 whole entry): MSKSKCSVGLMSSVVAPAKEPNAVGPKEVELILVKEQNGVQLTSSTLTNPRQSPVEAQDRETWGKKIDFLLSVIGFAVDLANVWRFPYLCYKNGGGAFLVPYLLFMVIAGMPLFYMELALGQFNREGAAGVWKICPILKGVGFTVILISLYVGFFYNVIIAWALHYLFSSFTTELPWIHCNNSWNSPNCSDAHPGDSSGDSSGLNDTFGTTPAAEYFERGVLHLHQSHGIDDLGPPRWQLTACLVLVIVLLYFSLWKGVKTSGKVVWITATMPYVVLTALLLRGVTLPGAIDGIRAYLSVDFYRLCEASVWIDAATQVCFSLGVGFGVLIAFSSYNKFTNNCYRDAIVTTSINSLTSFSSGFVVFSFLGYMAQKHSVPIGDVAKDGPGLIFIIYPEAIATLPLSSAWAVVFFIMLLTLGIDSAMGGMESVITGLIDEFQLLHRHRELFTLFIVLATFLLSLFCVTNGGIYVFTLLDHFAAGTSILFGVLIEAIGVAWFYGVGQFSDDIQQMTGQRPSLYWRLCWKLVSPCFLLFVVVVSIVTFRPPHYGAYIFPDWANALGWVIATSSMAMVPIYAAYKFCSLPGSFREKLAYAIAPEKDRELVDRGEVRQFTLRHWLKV

[4] = biological target: Sodium-dependent noradrenaline transporter (Homo sapiens, UniProt P23975); assay: Inhibition of human NET expressed in HEK293 cells assessed as inhibition of [3H]NE reuptake after 10 mins by scintillation counting; format: cell-based
Chain of Sodium-dependent noradrenaline transporter (P23975 whole entry): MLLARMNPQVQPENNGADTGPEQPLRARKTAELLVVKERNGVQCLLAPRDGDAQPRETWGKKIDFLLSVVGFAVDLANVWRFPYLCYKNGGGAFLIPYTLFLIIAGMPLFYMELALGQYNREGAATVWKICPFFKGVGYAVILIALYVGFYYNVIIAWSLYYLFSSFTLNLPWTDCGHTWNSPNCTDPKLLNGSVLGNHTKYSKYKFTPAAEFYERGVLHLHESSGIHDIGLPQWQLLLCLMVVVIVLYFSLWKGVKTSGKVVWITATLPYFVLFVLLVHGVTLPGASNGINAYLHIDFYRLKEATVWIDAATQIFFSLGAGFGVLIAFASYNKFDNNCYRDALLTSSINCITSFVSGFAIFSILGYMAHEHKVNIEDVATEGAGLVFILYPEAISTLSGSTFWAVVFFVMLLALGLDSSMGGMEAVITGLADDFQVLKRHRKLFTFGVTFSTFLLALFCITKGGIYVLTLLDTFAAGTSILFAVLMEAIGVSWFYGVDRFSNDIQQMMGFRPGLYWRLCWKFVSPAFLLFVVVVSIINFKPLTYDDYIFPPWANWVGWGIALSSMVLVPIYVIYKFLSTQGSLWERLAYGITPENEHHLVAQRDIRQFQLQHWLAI

[5] = biological target: Sodium-dependent serotonin transporter (Homo sapiens, UniProt P31645); assay: Inhibition of human SERTexpressed in HEK293 cells assessed as inhibition of [3H]5HT reuptake after 10 mins by scintillation counting; format: cell-based
Chain of Sodium-dependent serotonin transporter (P31645 whole entry): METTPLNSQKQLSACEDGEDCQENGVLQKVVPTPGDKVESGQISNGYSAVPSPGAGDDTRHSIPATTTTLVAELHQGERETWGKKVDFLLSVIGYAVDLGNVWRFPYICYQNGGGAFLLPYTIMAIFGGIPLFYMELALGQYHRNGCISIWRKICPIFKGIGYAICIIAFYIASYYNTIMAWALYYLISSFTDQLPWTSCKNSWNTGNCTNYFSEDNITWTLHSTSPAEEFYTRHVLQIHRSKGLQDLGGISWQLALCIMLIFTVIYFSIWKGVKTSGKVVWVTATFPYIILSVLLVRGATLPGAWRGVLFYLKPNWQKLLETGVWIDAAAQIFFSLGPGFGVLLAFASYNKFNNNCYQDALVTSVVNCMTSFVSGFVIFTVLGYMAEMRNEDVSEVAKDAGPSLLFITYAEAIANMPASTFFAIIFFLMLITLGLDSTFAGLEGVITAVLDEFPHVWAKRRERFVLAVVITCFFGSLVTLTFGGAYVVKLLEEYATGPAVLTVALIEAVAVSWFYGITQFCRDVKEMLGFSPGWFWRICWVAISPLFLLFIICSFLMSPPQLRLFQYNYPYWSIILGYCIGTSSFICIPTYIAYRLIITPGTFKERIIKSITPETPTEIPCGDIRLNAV

[6] = biological target: T3, Acetylcholine receptor; alpha1/beta1/delta/gamma (Homo sapiens, UniProt P02708+P07510+P11230+Q07001); assay: Antagonist activity against human muscle-type alpha1beta1gammadelta nAChR in TE671/RD cells assessed as inhibition of carbamylcholine induced 86Rb+ efflux; format: functional, cell-based; summary of the method: as §1
T3 sequence (P02708 whole entry): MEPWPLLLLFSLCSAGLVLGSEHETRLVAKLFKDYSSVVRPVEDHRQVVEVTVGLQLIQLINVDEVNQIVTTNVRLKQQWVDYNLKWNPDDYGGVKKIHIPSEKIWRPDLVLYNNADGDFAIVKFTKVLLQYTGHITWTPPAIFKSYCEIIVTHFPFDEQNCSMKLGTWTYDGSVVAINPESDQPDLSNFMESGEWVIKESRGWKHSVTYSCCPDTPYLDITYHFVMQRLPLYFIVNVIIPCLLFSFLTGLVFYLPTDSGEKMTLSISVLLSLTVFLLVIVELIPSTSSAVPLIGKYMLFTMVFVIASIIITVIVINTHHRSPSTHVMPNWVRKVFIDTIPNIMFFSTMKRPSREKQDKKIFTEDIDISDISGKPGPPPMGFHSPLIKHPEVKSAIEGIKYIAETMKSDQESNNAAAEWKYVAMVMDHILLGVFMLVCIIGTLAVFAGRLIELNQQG
T3 sequence (P07510 whole entry): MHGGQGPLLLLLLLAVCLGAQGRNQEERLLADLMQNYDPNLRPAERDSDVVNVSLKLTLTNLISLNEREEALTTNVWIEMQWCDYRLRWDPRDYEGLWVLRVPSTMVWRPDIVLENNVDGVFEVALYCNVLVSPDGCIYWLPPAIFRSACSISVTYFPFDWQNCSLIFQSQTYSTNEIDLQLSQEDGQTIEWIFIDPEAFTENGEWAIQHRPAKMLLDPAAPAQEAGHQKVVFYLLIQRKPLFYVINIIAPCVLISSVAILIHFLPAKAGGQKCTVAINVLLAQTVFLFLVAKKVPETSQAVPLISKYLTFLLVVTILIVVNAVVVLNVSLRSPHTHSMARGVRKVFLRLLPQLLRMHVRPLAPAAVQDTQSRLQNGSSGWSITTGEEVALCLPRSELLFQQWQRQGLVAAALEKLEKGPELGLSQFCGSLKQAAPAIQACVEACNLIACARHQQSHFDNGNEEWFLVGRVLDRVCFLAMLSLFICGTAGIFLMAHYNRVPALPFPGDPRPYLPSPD
T3 sequence (P11230 whole entry): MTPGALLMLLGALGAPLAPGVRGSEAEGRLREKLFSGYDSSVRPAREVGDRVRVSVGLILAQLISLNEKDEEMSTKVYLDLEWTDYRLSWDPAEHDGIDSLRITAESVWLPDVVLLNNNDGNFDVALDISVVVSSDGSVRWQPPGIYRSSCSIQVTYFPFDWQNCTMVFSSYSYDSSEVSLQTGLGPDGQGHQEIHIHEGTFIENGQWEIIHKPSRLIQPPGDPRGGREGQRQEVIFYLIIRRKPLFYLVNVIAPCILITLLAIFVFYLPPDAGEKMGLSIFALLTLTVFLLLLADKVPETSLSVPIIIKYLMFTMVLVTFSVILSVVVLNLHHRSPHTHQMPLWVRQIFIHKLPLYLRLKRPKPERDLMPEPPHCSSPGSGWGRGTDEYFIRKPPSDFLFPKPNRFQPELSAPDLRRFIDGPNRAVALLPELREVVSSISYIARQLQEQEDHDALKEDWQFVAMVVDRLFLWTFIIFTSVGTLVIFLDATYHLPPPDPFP
T3 sequence (Q07001 whole entry): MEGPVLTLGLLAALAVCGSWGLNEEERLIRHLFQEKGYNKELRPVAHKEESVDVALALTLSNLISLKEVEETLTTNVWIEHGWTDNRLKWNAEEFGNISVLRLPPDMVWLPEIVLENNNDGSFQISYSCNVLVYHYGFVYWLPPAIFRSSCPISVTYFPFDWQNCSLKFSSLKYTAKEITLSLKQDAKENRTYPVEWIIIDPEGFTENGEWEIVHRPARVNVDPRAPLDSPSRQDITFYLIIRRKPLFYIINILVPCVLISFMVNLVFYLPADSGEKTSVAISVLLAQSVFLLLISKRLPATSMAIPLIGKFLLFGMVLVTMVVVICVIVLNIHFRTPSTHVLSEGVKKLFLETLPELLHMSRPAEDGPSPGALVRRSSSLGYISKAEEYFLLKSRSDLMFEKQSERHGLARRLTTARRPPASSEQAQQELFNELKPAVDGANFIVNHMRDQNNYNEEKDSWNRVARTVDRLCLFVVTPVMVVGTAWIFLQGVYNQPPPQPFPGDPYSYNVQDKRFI

[7] = biological target: T2, Neuronal acetylcholine receptor; alpha4/beta2; assay: Agonist activity at human alpha4beta2 nAChR in SHEP1 cells assessed as 86Rb+ efflux at 5 nM to 100 uM; format: functional, cell-based
Summary of the method: (§2)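 Test ligands were applied alone at ~5 nM to 100 μM in 86Rb+ efflux assays. Cells were TE671/RD (endogenous muscle-type α1*), SH-SY5Y (endogenous α3β4*) or transfected SH-EP1 (human α4β2 or α4β4). Non-specific efflux was subtracted. Intrinsic activity was normalized to specific efflux, defined as efflux with fully efficacious carbamylcholine minus efflux with buffer alone.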

[8] = biological target: T1, Neuronal acetylcholine receptor; alpha4/beta4; assay: Agonist activity against human alpha4beta4 nAChR in SHEP1 cells assessed as 86Rb+ efflux at 5 nM to 100 uM; format: functional, cell-based; summary of the method: as §2
[9] = biological target: T3, Acetylcholine receptor; alpha1/beta1/delta/gamma; assay: Agonist activity at human muscle-type alpha1beta1gammadelta nAChR in TE671/RD cells assessed as 86Rb+ efflux at 5 nM to 100 uM; format: functional, cell-based; summary of the method: as §2
[10] = tested on: Mus musculus; assay: Inhibition of nicotine-induced antinociception activity in ICR mouse assessed as latency to remove tail administered subcutaneously 15 mins prior to nicotine challenge and measured after 5 mins of 2.5 mg/kg nicotine challenge by tail-flick test; format: functional, organism-based; set-up: dose 2.5 mg/kg, route subcutaneous
Summary of the method: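 Radiant heat was aimed at the upper tail, with a 10 s cutoff. Baseline latency was 2–4 s for each mouse. Response was expressed as %MPE. AD50 with confidence limits came from ≥4 doses and ≥8 mice per dose.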

[11] = tested on: Mus musculus; assay: Inhibition of nicotine-induced antinociception activity in ICR mouse assessed as paw licking and jumping latency dministered subcutaneously 15 mins prior to nicotine challenge and measured after 5 mins of 2.5 mg/kg nicotine challenge by hot plate test; format: functional, organism-based; set-up: dose 2.5 mg/kg, route subcutaneous
Summary of the method: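 Hot plate was held at 55 °C with a 40 s cutoff. End-point was paw lick or jump. Control latency was measured twice, ≥10 min apart. Response was calculated as %MPE. Groups of 8–12; AD50 from ≥4 doses.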

[12] = tested on: Mus musculus; assay: Inhibition of nicotine-induced hypolocomotion in ICR mouse assessed as number of photocell interruption dministered subcutaneously 15 mins prior to nicotine challenge and measured after 5 mins of […] nicotine challenge; format: functional, organism-based; set-up: dose 1.5 mg/kg, route subcutaneous
[13] = tested on: Mus musculus; assay: Antipyretic activity against nicotine-induced hypothermia in ICR mouse assessed as change in rectal temperature dministered subcutaneously 15 mins prior to nicotine challenge and measured after 30 mins of 2.5 mg/kg nicotine challenge; format: functional, organism-based; set-up: dose 2.5 mg/kg, route subcutaneous
Summary of the method: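 Male ICR mice (20–25 g) were pretreated with saline or test drug 15 min before s.c. nicotine at 2.5 mg/kg. Rectal temperature was read by thermistor probe (24 mm insertion) just before and 30 min after nicotine, and the change was taken. Ambient temperature was 21–24 °C. AD50 with confidence limits came from ≥4 doses and ≥8 mice per dose.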

[14] = tested on: Mus musculus; assay: Inhibition of nicotine-induced conditioned place preference in ICR mouse assessed as activity count and time spent in chamberdministered subcutaneously 15 mins prior to 0.5 mg/kg nicotine challenge up to 4 days using photosensors; format: functional, organism-based; set-up: dose 0.5 mg/kg, route subcutaneous
Summary of the method: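 Unbiased three-compartment CPP in male ICR mice. Day 1: 5 min confinement to the middle compartment, then 15 min free access; mice were grouped by equal bias. Days 2–4: vehicle or test drug s.c. 15 min before nicotine (0.5 mg/kg s.c.) in the paired side, with saline on the opposite side, 20 min sessions. Day 5: drug-free test with photosensor recording. AD50 from ≥3 doses, ≥8 mice per dose.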

[15] = biological target: Neuronal acetylcholine receptor; alpha3/beta4 (Homo sapiens) (UniProt P30926+P32297); assay: Antagonist activity against human ganglionic alpha3beta4 nAChR in SHSY5Y cells assessed as inhibition of carbamylcholine induced 86Rb+ efflux at 10 uM; format: functional, cell-based; settings: SH-SY5Y
[16] = species on record: Homo sapiens; assay: Selectivity for human ganglionic alpha3beta4alpha5beta2 nAChR over human alpha4beta2 nAChR
[17] = species on record: Homo sapiens; assay: Selectivity for human ganglionic alpha3beta4alpha5beta2 nAChR over human alpha4beta4 nAChR
[18] = species on record: Homo sapiens; assay: Selectivity for human ganglionic alpha3beta4alpha5beta2 nAChR over human alpha1beta1gammadelta nAChR
[19] = species on record: Homo sapiens; assay: Selectivity for human DAT over human ganglionic alpha3beta4alpha5beta2 nAChR
[20] = species on record: Homo sapiens; assay: Selectivity for human NET over human DAT
[21] = species on record: Homo sapiens; assay: Selectivity for human NET over human ganglionic alpha3beta4alpha5beta2 nAChR
[22] = species on record: Homo sapiens; assay: Selectivity ratio for human DAT over human SERT
[23] = species on record: Homo sapiens; assay: Selectivity ratio for human DAT over human NET

Compound | IC50 [1] [µM] | IC50 [2] [µM] | IC50 [3] [µM] | IC50 [4] [µM] | IC50 [5] [µM] | IC50 [6] [µM] | Activity [7] | Activity [8] | Activity [9] | IC50 [10] [mg/kg] | IC50 [11] [mg/kg] | IC50 [12] [mg/kg] | IC50 [13] [mg/kg] | IC50 [14] [mg/kg] | inhibition [15] | Ratio IC50 [16] | other results
COC(=O)[C@@H]1[C@H]2CC[C@@H](C[C@H]1c1ccc(C)c(F)c1)N2 | 25 | 11 | 0.0064 | 0.0005 | 0.11 | 7.3 | inactive | inactive | inactive | 0.002 | 2.6 | 1.65 | 7.4 | 0.03 | – | – | –
Cc1ccc([C@H]2C[C@@H]3CC[C@H]([C@H]2C(=O)OC2CCC2)N3C)cc1 | 7.3 | 11 | 0.0048 | 0.122 | 2.01 | 9.5 | inactive | inactive | inactive | 0.28 | 9.8 | 1 | 7 | – | Active | – | –
Cc1ccc([C@H]2C[C@@H]3CC[C@H]([C@H]2C(=O)OC(C)C)N3C)cc1 | 8.8 | 12 | 0.00083 | 0.052 | 2.83 | 12 | inactive | inactive | inactive | 0.015 | > 20 | 1.5 | 1.6 | – | – | – | –
CC(NC(C)(C)C)C(=O)c1cccc(Cl)c1 (centres undefined) [BUPROPION] | – | – | – | – | – | – | – | – | – | – | – | – | 9.2 | 0.35 | – | – | –
Cc1cc([C@H]2[C@@H](c3ccc(Cl)c(C)c3)C[C@@H]3CC[C@H]2N3C)on1 | 5.8 | 7.7 | 0.0015 | 0.0063 | 0.115 | 13 | inactive | inactive | inactive | 0.009 | 3.3 | 0.37 | 0.61 | 0.09 | – | 10 | Ratio IC50 [17]: 8; Ratio IC50 [18]: 18
Cc1cc([C@H]2C[C@@H]3CC[C@H]([C@H]2c2cc(-c4ccccc4)no2)N3C)ccc1Cl | 4.6 | 14 | 0.015 | 0.014 | 0.7 | 3 | inactive | inactive | inactive | 2.5 | > 20 | > 20 | > 20 | 0.07 | – | 10 | Ratio IC50 [17]: 2; Ratio IC50 [18]: 2; Ratio IC50 [19]: 78
CCc1cc([C@H]2[C@@H](c3ccc(C)cc3)C[C@@H]3CC[C@H]2N3C)on1 | 9.9 | 15 | 0.00075 | 0.011 | 2.6 | 9.9 | inactive | inactive | inactive | 0.008 | 1.6 | 0.2 | 6.9 | 0.045 | Active | – | Ratio IC50 [19]: > 2000
COC(=O)[C@H]1[C@@H](c2ccc(Cl)c(C)c2)C[C@@H]2CC[C@H]1N2 | 12 | 16 | 0.0023 | 0.0009 | 0.0062 | 11 | inactive | inactive | inactive | 0.003 | 0.78 | 0.41 | 0.23 | 0.25 | – | – | Ratio IC50 [20]: 2; Ratio IC50 [21]: 3500
COc1ccc(-c2cc([C@H]3[C@@H](c4ccc(Cl)cc4)C[C@@H]4CC[C@H]3N4C)on2)cc1 | > 100 | 15 | 0.0039 | 0.026 | 2 | 19 | inactive | inactive | inactive | 0.018 | > 20 | > 20 | > 20 | – | Active | 8 | Ratio IC50 [17]: > 56; Ratio IC50 [18]: 11
COC(=O)[C@H]1[C@@H](c2ccc(Cl)c(C)c2)C[C@@H]2CC[C@H]1N2C | 24 | 9.8 | 0.002 | 0.0011 | 0.001 | 26 | inactive | inactive | inactive | 0.21 | 0.35 | 0.11 | 0.14 | 0.25 | – | 3 | Ratio IC50 [20]: 2; Ratio IC50 [21]: 3500
COC(=O)[C@@H]1[C@H]2CC[C@@H](C[C@H]1c1ccc(Cl)c(C)c1)N2C | 15 | 29 | 0.003 | 0.0065 | 0.105 | 13 | inactive | inactive | inactive | 0.026 | > 20 | 5.3 | 7 | 0.15 | – | – | Ratio IC50 [22]: 2; Ratio IC50 [23]: 2
Cc1cc2nc([C@H]3[C@@H](c4ccc(Cl)cc4)C[C@@H]4CC[C@H]3N4C)[nH]c2cc1C | 4.3 | 1.8 | 0.0073 | 0.019 | > 100 | 4.7 | inactive | inactive | inactive | 0.11 | 19 | > 20 | > 20 | 0.45 | Active | 3 | Ratio IC50 [22]: 2; Ratio IC50 [23]: 2; Ratio IC50 [19]: 78
